We go through 4 compounds from ChEMBL document CHEMBL2202994, “Heteroaryl urea inhibitors of fatty acid amide hydrolase: structure-mutagenicity relationships for arylamine metabolites” (Bioorg Med Chem Lett, 2012).

The target in series [1] is T1, Fatty-acid amide hydrolase 1 (Homo sapiens, UniProt O00519).
T1 sequence (O00519 whole entry): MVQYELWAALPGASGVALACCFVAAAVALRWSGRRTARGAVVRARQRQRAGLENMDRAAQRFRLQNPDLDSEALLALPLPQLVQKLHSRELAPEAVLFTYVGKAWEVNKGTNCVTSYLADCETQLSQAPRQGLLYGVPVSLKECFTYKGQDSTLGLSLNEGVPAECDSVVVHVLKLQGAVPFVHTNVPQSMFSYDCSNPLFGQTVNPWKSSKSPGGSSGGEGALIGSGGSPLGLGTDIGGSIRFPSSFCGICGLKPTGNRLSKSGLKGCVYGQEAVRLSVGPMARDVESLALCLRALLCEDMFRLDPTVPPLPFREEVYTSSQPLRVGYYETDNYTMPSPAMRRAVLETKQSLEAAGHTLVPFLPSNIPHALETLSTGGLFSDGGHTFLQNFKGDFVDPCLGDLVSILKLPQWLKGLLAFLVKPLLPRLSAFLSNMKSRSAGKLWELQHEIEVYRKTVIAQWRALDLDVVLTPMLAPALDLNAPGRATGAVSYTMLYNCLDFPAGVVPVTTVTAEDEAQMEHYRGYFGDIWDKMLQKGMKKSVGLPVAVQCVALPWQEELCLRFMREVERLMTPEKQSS
The experiment in a line: Inhibition of human FAAH preincubated for 60 mins.

Series [2] relates to Salmonella typhimurium. The experiment in a line: Genotoxicity in Salmonella typhimurium TA98 by Ames test in presence of S9 fractions. The class given is toxicity, organism-based, S9 Fraction. The note with it: salmonella enterica subsp. enterica serovar typhimurium. The method, boiled down: (§1)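 Ames II liquid fluctuation microplate variant of the bacterial reverse mutation assay, run on the free heteroaryl amines released from the urea inhibitors. The TAMix strain mixture (TA7001–TA7006) detects base-pair substitutions and TA98 detects frameshift mutations. For metabolic activation, compounds were preincubated with rat liver S9 extract or run without it. Results were scored as positive or negative.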
(The Ames test uses bacterial strains that need an amino acid and regain growth without it when mutated back.)

Series [3] addresses T2, Fatty-acid amide hydrolase 1 (Rattus norvegicus, UniProt P97612).
T2 sequence (P97612 whole entry): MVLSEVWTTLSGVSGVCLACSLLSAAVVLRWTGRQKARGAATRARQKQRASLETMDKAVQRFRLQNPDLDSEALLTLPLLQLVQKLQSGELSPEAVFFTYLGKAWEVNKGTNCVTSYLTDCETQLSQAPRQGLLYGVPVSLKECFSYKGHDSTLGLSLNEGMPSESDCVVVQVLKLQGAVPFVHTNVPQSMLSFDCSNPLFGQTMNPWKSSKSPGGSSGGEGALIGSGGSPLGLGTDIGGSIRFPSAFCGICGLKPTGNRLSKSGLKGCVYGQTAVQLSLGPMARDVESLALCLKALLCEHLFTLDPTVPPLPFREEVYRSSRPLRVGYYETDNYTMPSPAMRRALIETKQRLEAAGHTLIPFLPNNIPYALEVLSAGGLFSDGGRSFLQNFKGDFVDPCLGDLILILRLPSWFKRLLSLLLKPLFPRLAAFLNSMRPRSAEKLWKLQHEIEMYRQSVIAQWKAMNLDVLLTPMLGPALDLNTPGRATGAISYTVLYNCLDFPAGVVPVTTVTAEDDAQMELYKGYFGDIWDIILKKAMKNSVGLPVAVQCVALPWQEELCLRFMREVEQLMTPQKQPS
The series is described as follows: Inhibition of rat FAAH preincubated for 60 mins.

For series [4], the system named is Salmonella typhimurium. The experiment in a line: Genotoxicity in Salmonella typhimurium TAMix by Ames test in absence of S9 fractions. Format: toxicity, organism-based. The note with it: salmonella enterica subsp. enterica serovar typhimurium. The method, boiled down: as §1
For series [5], the system named is Salmonella typhimurium. The experiment in a line: Genotoxicity in Salmonella typhimurium TA98 by Ames test in absence of S9 fractions. The settings on record: salmonella enterica subsp. enterica serovar typhimurium. The class given is toxicity, organism-based. The method, boiled down:
as §1

Series [6] has as its system Salmonella typhimurium. The series is described as follows: Genotoxicity in Salmonella typhimurium TAMix by Ames test in presence of S9 fractions. Format: toxicity, organism-based, S9 Fraction. The note with it: salmonella enterica subsp. enterica serovar typhimurium. The method, boiled down: as §1

Structures are written as SMILES.

In general, IC50 refers to the concentration that gives 50% inhibition. Low readings indicate greater potency, high ones weaker potency. Consider `O=C(Nc1ccccc1)N1CCN(Cc2cccc(Oc3ccc(Cl)cc3)c2)CC1`, for which the IC50 in series [1] is 0.006 µM; in series [3] it was 0.3 µM. Further, the Activity entry in the series on Salmonella typhimurium [2], with Salmonella typhimurium [4], in the series on Salmonella typhimurium [5] and in the series with Salmonella typhimurium [6] was “Non-toxic” throughout.

Take `O=C(Nc1cccnc1)N1CCN(Cc2cccc(Oc3ccc(Cl)cc3)c2)CC1`: the results for the IC50 in series [1] and in series [3] were 0.0014 µM and 0.033 µM, respectively. Also, the Activity result in the series on Salmonella typhimurium [2], in the series on Salmonella typhimurium [4], in the series with Salmonella typhimurium [5] and in the series on Salmonella typhimurium [6] was “Non-toxic” each time.

Consider `O=C(Nc1cn2ccccc2n1)N1CCN(Cc2cccc(Oc3ccc(Cl)cc3)c2)CC1`, for which the IC50 in series [1] and in series [3] was over 10 µM each time. In addition, the Activity entry in the series with Salmonella typhimurium [2], with Salmonella typhimurium [4], in the series with Salmonella typhimurium [5] and in the series with Salmonella typhimurium [6] was “Non-toxic” in each case.

In the case of `O=C(Nc1cnccn1)N1CCN(Cc2cccc(Oc3ccc(Cl)cc3)c2)CC1`, the Activity result with Salmonella typhimurium [2], in the series with Salmonella typhimurium [4], in the series on Salmonella typhimurium [5] and in the series with Salmonella typhimurium [6] was “Non-toxic” in each case. The IC50 in series [3] is 0.15 µM.
